Results taken from ChEMBL document CHEMBL5325511, “Discovery of N-(4-(Aminomethyl)phenyl)-5-methylpyrimidin-2-amine Derivatives as Potent and Selective JAK2 Inhibitors” (ACS Med Chem Lett, 2023).
pIC50: −log10 of the molar value. Active and inactive are the calls of the source. The calls are words filed in the database; no cut-off is given here.

Experiments:
[1] = Metabolic stability in human liver microsomes assessed as half life; format: ADME, Microsome
[2] = target: T1, Receptor-type tyrosine-protein kinase FLT3 (Homo sapiens, UniProt P36888); experiment: Inhibition of FLT3 (unknown origin) in presence of Mg/ATP mixture by [gamma p33]-ATP based radiometric assay
T1 sequence (P36888 whole entry): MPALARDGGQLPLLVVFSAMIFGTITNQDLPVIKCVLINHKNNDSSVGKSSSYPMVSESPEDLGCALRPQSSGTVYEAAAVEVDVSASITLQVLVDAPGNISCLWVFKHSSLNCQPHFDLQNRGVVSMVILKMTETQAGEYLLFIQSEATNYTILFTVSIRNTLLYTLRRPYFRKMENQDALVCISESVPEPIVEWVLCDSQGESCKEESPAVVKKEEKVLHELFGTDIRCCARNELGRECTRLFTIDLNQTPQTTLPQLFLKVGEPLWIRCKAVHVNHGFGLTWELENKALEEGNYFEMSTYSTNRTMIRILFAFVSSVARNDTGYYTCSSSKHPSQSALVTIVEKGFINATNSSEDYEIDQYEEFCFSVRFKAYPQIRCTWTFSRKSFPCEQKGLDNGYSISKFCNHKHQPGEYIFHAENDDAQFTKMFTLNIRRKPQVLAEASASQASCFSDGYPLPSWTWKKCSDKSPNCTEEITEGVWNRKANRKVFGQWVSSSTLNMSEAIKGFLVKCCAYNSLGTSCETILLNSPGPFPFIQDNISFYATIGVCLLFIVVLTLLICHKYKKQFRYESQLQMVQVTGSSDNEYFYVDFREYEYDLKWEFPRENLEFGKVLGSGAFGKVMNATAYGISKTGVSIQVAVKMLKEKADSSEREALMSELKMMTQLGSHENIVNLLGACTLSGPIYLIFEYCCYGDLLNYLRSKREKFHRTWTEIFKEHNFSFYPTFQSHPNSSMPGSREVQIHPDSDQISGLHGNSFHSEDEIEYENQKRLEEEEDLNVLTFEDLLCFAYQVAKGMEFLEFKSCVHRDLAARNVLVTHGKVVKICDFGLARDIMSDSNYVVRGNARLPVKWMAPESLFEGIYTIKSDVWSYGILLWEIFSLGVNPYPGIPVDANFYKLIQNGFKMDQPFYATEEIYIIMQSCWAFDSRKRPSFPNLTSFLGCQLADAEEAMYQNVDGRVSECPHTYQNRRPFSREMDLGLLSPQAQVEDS
In short: (§1)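 IC50 values determined by Eurofins Discovery.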

BaF3 [3] = experiment: Induction of cell cycle arrest in mouse BaF3 cells harbouring JAK2 […] mutant assessed as accumulation of cells at G0/G1 phase at 16 nM incubated for 24 hrs by propidium iodide staining based flow cytometry analysis (reference value: 56.85 %); format: functional
BaF3 [4] = experiment: Induction of cell cycle arrest in mouse BaF3 cells harbouring JAK2 […] mutant assessed as accumulation of cells at G2/M phase at 0.5 nM incubated for 24 hrs by propidium iodide staining based flow cytometry analysis (reference value: 9.34 %); format: functional
BaF3 [5] = experiment: Induction of cell cycle arrest in mouse BaF3 cells harbouring JAK2 […] mutant assessed as accumulation of cells at S phase at 0.5 nM incubated for 24 hrs by propidium iodide staining based flow cytometry analysis (reference value: 33.80 %); format: functional
BaF3 [6] = experiment: Induction of cell cycle arrest in mouse BaF3 cells harbouring JAK2 […] mutant assessed as accumulation of cells at G0/G1 phase at 2 nM incubated for 24 hrs by propidium iodide staining based flow cytometry analysis (reference value: 56.85 %); format: functional
BaF3 [7] = experiment: Induction of cell cycle arrest in mouse BaF3 cells harbouring JAK2 […] mutant assessed as accumulation of cells at S phase at 2 nM incubated for 24 hrs by propidium iodide staining based flow cytometry analysis (reference value: 33.80 %); format: functional
BaF3 [8] = experiment: Induction of cell cycle arrest in mouse BaF3 cells harbouring JAK2 […] mutant assessed as accumulation of cells at G0/G1 phase at 8 nM incubated for 24 hrs by propidium iodide staining based flow cytometry analysis (reference value: 56.85 %); format: functional
BaF3 [9] = experiment: Induction of apoptosis in mouse BaF3 cells harbouring JAK2 V617F mutant assessed as early apoptotic cells at 20 nM incubated for 24 hrs by Annexin V / propidium iodide staining based flow cytometry analysis (reference value: 14.4 %); format: functional
In short: (§2)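 Ba/F3 JAK2V617F cells exposed to compound at 20, 40, 80, 160 and 320 nM, then analysed for apoptosis by flow cytometry. Significance vs control by Dunnett's t test.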

BaF3 [10] = experiment: Induction of apoptosis in mouse BaF3 cells harbouring JAK2 V617F mutant assessed as necrotic cells at 20 nM incubated for 24 hrs by Annexin V / propidium iodide staining based flow cytometry analysis (reference value: 0.64 %); format: functional; in short: as §2
BaF3 [11] = experiment: Induction of apoptosis in mouse BaF3 cells harbouring JAK2 V617F mutant assessed as necrotic cells at 40 nM incubated for 24 hrs by Annexin V / propidium iodide staining based flow cytometry analysis (reference value: 0.64 %); format: functional; in short: as §2
BaF3 [12] = experiment: Induction of apoptosis in mouse BaF3 cells harbouring JAK2 V617F mutant assessed as viable cells at 160 nM incubated for 24 hrs by Annexin V / propidium iodide staining based flow cytometry analysis (reference value: 72.8 %); format: functional; conditions: read-out: Activity; in short: as §2
BaF3 [13] = experiment: Induction of apoptosis in mouse BaF3 cells harbouring JAK2 V617F mutant assessed as viable cells at 320 nM incubated for 24 hrs by Annexin V / propidium iodide staining based flow cytometry analysis (reference value: 72.8 %); format: functional; conditions: read-out: Activity; in short: as §2
BaF3 [14] = experiment: Induction of apoptosis in mouse BaF3 cells harbouring JAK2 V617F mutant assessed as late apoptotic cells at 320 nM incubated for 24 hrs by Annexin V / propidium iodide staining based flow cytometry analysis (reference value: 12.2 %); format: functional; in short: as §2
[15] = target: T1, Receptor-type tyrosine-protein kinase FLT3; experiment: Inhibition of FLT3 in human MOLM-13 cells; format: cell-based
In short: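 Cell proliferation assay. IC50 is the concentration that inhibits proliferation by 50%, taken from dose–response curves. Mean ± SEM of at least three independent experiments.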

[16] = target: Tyrosine-protein kinase JAK2 (Homo sapiens, UniProt O60674); experiment: Inhibition of JAK2 (unknown origin) in presence of Mg/ATP mixture by [gamma p33]-ATP based radiometric assay; in short: as §1
Chain of Tyrosine-protein kinase JAK2 (O60674 whole entry): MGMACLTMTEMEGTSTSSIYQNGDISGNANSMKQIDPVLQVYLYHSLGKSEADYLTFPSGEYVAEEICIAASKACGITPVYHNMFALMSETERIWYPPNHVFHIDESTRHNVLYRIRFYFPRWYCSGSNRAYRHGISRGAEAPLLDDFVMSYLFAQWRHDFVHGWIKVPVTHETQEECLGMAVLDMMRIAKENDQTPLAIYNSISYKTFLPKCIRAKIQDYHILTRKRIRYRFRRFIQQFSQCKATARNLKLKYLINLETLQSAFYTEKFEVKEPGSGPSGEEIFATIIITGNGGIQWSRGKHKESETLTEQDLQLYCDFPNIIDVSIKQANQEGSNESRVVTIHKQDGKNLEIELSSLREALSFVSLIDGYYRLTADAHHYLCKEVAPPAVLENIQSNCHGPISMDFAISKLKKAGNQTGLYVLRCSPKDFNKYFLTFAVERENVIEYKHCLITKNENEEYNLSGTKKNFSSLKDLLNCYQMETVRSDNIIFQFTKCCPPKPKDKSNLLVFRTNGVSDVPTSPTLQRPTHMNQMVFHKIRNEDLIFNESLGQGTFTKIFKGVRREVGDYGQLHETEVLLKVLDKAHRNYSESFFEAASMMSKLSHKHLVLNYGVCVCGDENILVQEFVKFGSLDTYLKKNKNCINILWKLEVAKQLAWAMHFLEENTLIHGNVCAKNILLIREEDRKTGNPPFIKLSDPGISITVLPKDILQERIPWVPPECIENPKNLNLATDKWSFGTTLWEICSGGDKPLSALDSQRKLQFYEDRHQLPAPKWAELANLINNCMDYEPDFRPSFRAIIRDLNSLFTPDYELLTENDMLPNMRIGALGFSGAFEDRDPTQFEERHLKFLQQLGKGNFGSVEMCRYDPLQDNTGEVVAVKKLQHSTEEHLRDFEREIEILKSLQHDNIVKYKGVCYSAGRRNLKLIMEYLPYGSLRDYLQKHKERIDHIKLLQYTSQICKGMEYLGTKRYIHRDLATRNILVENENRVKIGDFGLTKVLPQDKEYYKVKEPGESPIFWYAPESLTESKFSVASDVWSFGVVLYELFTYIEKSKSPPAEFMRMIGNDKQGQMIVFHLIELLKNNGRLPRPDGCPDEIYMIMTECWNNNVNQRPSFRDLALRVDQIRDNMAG

[17] = AUC(0 to t) in Sprague-Dawley rat at 5 mg/kg, po measured upto 24 hrs by LC-MS/MS analysis; format: ADME, organism-based; design: time < 24 hrs, dose 5 mg/kg, route po; conditions: in vivo
In short: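 Sprague–Dawley rats, n = 5, dosed at 5 mg/kg as a solution in 2% ethanol and 1% Tween 80, pH 5.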

[18] = target: Tyrosine-protein kinase Lck (Homo sapiens) (UniProt P06239); experiment: Inhibition of LCK (unknown origin)
Chain of Tyrosine-protein kinase Lck (Homo sapiens) (P06239 2-509 limits assumed): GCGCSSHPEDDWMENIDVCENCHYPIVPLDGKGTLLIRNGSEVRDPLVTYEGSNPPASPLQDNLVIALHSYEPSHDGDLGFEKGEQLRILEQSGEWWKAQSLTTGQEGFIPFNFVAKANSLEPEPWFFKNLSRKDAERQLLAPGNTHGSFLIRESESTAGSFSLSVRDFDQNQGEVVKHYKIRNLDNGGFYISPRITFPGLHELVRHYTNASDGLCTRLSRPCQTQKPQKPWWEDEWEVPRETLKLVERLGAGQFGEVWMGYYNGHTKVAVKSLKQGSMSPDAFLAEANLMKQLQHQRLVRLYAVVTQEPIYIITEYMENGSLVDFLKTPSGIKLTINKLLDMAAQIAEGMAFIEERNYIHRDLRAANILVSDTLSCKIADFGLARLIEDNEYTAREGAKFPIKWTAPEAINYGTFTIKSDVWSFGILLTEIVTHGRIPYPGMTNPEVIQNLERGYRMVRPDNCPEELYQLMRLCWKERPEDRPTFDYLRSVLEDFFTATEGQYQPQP
In short: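 Kinase panel profiling (KinaseProfile, run by an outside contractor). The inhibitor was tested at 1 μM in duplicate against DMSO control. The value is % control, the percentage of kinase activity remaining.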

BaF3 [19] = experiment: Inhibition of JAK2/STAT signaling pathway in mouse BaF3 cells harbouring JAK2 V617F mutant assessed as reduction in AKT phosphorylation at 10 to 1000 nM by Western blot analysis; format: cell-based; conditions: dose 10-1000 nM
In short: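 Ba/F3 JAK2V617F cells treated with compound at increasing concentrations. Phosphorylation levels of JAK2, STAT3, STAT5 and AKT assessed by Western blot.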

Row | SMILES | half-life [1] | pIC50 [2] | Activity (BaF3 [3]) | Activity (BaF3 [4]) | Activity (BaF3 [5]) | Activity (BaF3 [6]) | Activity (BaF3 [7]) | Activity (BaF3 [8]) | Activity (BaF3 [9]) | Activity (BaF3 [10]) | Activity (BaF3 [11]) | viability at 0.16 µM (BaF3 [12]) | viability at 0.32 µM (BaF3 [13]) | Activity (BaF3 [14]) | pIC50 [15] | pIC50 [16] | AUCt [17] | inhibition [18] | inhibition (BaF3 [19])
1 | Cc1cnc(Nc2ccc3c(c2)CCN(C(=O)/C=C/CN(C)C)C3)nc1-c1cnn(C(C)C)c1 | 54.6 min | 7.21 | 59.42% | 9.64% | 34.4% | 56.54% | 27.94% | 58.82% | 18.4% | 1.04% | 0.89% | 19.4% | 14.3% | 35.2% | – | – | – | – | –
2 | C=CS(=O)(=O)NCc1ccc(Nc2ncc(C)c(-c3cnn(C(C)C)c3)n2)cc1 | > 120 min | 6.33 | 69.31% | 9.03% | 31.74% | 61.14% | 30.58% | 63.86% | 24.7% | 1.61% | 3.27% | 22.9% | 24.5% | 40.1% | 6.23 | 8.30 | 3517.9 ng·h/mL | Active | Active
